Assay results taken from ChEMBL document CHEMBL1148652, “Design of potent, orally available antagonists of the transient receptor potential vanilloid 1. Structure-activity relationships of 2-piperazin-1-yl-1H-benzimidazoles” (J Med Chem, 2006).

Experiments:
[1] = molecular target: T1, Transient receptor potential cation channel subfamily V member 1 (Rattus norvegicus, UniProt O35433); assay: Antagonist activity against capsaicin-induced 45calcium ion uptake in CHO cells expressing rat TRPV1; type: functional, cell-based
T1 sequence (O35433 whole entry): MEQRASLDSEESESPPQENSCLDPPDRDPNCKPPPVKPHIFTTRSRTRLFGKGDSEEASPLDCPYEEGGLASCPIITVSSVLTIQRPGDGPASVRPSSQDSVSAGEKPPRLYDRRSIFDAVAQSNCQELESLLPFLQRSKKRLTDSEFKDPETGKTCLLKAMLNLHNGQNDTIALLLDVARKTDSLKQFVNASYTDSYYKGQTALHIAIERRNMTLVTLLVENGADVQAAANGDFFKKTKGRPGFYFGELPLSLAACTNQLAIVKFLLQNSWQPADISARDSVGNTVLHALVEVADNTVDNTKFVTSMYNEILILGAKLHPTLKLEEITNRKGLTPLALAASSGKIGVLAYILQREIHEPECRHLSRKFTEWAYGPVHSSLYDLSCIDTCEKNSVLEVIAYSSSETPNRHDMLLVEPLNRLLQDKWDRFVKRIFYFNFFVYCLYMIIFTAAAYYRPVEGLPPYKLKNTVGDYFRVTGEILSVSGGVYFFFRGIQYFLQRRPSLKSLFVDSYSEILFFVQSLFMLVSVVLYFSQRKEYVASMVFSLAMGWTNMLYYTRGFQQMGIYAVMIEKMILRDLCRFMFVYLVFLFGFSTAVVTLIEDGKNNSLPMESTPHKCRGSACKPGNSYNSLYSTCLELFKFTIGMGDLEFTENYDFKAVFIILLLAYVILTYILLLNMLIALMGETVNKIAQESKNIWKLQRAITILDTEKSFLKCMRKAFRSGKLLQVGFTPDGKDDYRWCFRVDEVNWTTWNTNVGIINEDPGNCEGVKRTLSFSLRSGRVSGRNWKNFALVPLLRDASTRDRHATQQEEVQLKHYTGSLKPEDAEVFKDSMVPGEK
Summary of the method: (§1)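 CHO cells recombinantly expressing rat TRPV1; inhibition of 45Ca2+ uptake triggered by capsaicin or by acid, pH 5. Functional IC50 in nM, averaged over at least two independent experiments, each with three replicates per concentration.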

[2] = molecular target: T1, Transient receptor potential cation channel subfamily V member 1; assay: Antagonist activity against acid-induced 45calcium ion uptake in CHO cells expressing rat TRPV1 at pH5; type: functional, cell-based; summary of the method: as §1

| SMILES | IC50 [1] | IC50 [2] |
| --- | --- | --- |
| C[C@@H]1CN(c2ncc(CO)cc2Cl)CCN1c1nc2c(NCc3ccccc3)cc(C(F)(F)F)cc2[nH]1 | 7 nM | 6.7 nM |
| FC(F)(F)c1cc2[nH]c(N3CCN(c4ncccc4C(F)(F)F)CC3)nc2cc1Br | 166 nM | 43 nM |
| C[C@@H]1CN(c2ncc(C(=O)O)cc2Cl)CCN1c1nc2c(-c3cc(F)c(F)c(F)c3)cc(C(F)(F)F)cc2[nH]1 | 46 nM | 27 nM |
| CCC[C@@H]1CN(c2ncccc2C(F)(F)F)CCN1c1nc2cc(C(F)(F)F)ccc2[nH]1 |  | > 4000 nM |
| FC(F)(F)c1cccnc1N1CCN(c2nc3ccc(Cl)cc3[nH]2)CC1 | 1130 nM | 17300 nM |
| CC(C)(C)c1ccc2nc(N3CCN(c4ncccc4Cl)CC3)[nH]c2c1 | 87 nM | 310 nM |
| Fc1ccc(-c2ccc3[nH]c(N4CCN(c5ncccc5C(F)(F)F)CC4)nc3c2)cc1F | 1140 nM | 351 nM |
| COC(=O)c1ccc2nc(N3CCN(c4ncccc4C(F)(F)F)CC3)[nH]c2c1 | 1230 nM | > 4000 nM |
| C[C@@H]1CN(c2ncc(CO)cc2Cl)CCN1c1nc2cc(C(F)(F)F)cc(NC(=O)OC(C)(C)C)c2[nH]1 | 2.1 nM | 1.1 nM |
| C[C@@H]1CN(c2ncc(CO)cc2Cl)CCN1c1nc2c(N(Cc3ccccc3)Cc3ccccc3)cc(C(F)(F)F)cc2[nH]1 | 1.9 nM | 0.9 nM |
| CC(C)(C)c1ccc(-c2cc(C(F)(F)F)cc3[nH]c(N4CCN(c5ncccc5C(F)(F)F)CC4)nc23)cc1 |  | 4 nM |
| CC(C)(C)c1ccc2[nH]c(N3CCN(c4ncccc4C(F)(F)F)CC3)nc2c1 | 183 nM | 282 nM |
| CC(=O)c1cnc(N2CCN(c3nc4cc(C(F)(F)F)ccc4[nH]3)CC2)c(Cl)c1 | 581 nM | 832 nM |
| FC(F)(F)c1cc(C2CCC(C(F)(F)F)CC2)c2nc(N3CCN(c4ncccc4C(F)(F)F)CC3)[nH]c2c1 (stereo not drawn) | 10 nM | 9 nM |
| C[C@@H]1CN(c2ncc(CO)cc2C(F)(F)F)CCN1c1nc2c(-c3cc(F)c(F)c(F)c3)cc(C(F)(F)F)cc2[nH]1 | 1.4 nM | 0.7 nM |
| O=[N+]([O-])c1cc(C(F)(F)F)cc2[nH]c(N3CCN(c4ncccc4C(F)(F)F)CC3)nc12 | 1660 nM | 878 nM |
| C[C@H]1CN(c2nc3c(-c4cc(F)c(F)c(F)c4)cc(C(F)(F)F)cc3[nH]2)CCN1c1ncccc1Br | 767 nM | 254 nM |
| FC(F)(F)c1cc(N2CCOCC2)c2[nH]c(N3CCN(c4ncccc4C(F)(F)F)CC3)nc2c1 | 50 nM | 95 nM |
| FC(F)(F)c1cc(-c2ccncc2)c2[nH]c(N3CCN(c4ncccc4C(F)(F)F)CC3)nc2c1 | 267 nM | 188 nM |
| CN(C)c1ccc(-c2cc(C(F)(F)F)cc3[nH]c(N4CCN(c5ncccc5C(F)(F)F)CC4)nc23)cc1 | 108 nM | 69 nM |
| FC(F)(F)c1cc(/C=C/c2ccccc2)c2[nH]c(N3CCN(c4ncccc4C(F)(F)F)CC3)nc2c1 | 185 nM | 140 nM |
| C[C@@H]1CN(c2ncccc2Br)CCN1c1nc2c(-c3cc(F)c(F)c(F)c3)cc(C(F)(F)F)cc2[nH]1 | 6.7 nM | 2.6 nM |
| FC(F)(F)c1ccc2[nH]c(N3CCN(c4ncccc4C(F)(F)F)CC3)nc2n1 | 1090 nM | 1410 nM |
| FC(F)(F)Oc1cccc(-c2cc(C(F)(F)F)cc3[nH]c(N4CCN(c5ncccc5C(F)(F)F)CC4)nc23)c1 | 26 nM | 21 nM |
| Cc1cccnc1N1CCN(c2nc3ccc(C(F)(F)F)cc3[nH]2)CC1 | 402 nM | 1140 nM |
| FC(F)(F)c1ccc(-c2cc(C(F)(F)F)cc3[nH]c(N4CCN(c5ncccc5C(F)(F)F)CC4)nc23)cc1 | 51 nM | 37 nM |
| FC(F)(F)c1ccc2nc(N3CCN(c4ncccc4C(F)(F)F)CC3)[nH]c2c1 |  | 301 nM |
| Nc1cc(C(F)(F)F)cc2[nH]c(N3CCN(c4ncccc4C(F)(F)F)CC3)nc12 |  | > 4000 nM |
| Cc1ccc2[nH]c(N3CCN(c4ncccc4C(F)(F)F)CC3)nc2c1 |  | > 4000 nM |
